Experimental data as given in ChEMBL document CHEMBL1140469, “Novel, potent THC/anandamide (hybrid) analogs” (Bioorg Med Chem, 2007).

Key:
Mus musculus [1] = experiment: Suppression of spontaneous activity in mouse at 30 mg/kg, iv; type: functional
How it was run: (§1)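 Mice dosed iv in ethanol:emulphor:saline 1:1:18. After the 4-min tail-flick retest, each mouse spent 10 min in a photocell cage where beam interruptions were counted. Activity expressed as % of vehicle group, 6 mice/dose. ED50 from regression against log dose, in µmol/kg. Maximum dose 30 mg/kg.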

Cannabinoid receptor 2 = Cannabinoid receptor 2 (Homo sapiens, UniProt P34972); experiment: Displacement of [3H]CP-55940 from human CB2 receptor expressed in CHO cells; type: cell-based
How it was run: (§2)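 Membranes (50 µg) from HEK-293 cells stably expressing human CB1 (DMEM, 10% FBS) or CHO cells stably expressing human CB2 (DMEM, 10% FCS). Incubated with 0.5 nM [3H]CP55,940 and test compound (1 nM–10 µM) in buffer with BSA 5 mg/mL, 1 h at 30 °C. Filtration, scintillation counting. Ki from displacement data; three experiments in triplicate.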

Mus musculus [2] = experiment: Hypothermic activity in mouse assessed as change in rectal temperature at 30 mg/kg, iv after 4 mins; type: functional
How it was run: (§3)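 A separate group of mice had rectal temperature taken by thermistor probe inserted 25 mm, before and 4 min after iv dosing in ethanol:emulphor:saline 1:1:18. Change is the pre minus post difference. ED50 from regression against log dose, in µmol/kg; otherwise maximal change given with its dose. Maximum dose 30 mg/kg.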

Mus musculus [3] = experiment: Antinociceptive activity in mouse at 30 mg/kg, iv by tail filck test; type: functional
How it was run: (§4)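 Mouse tail flick to radiant heat from bright light, 10-s cutoff. Baseline latency taken, then iv tail-vein dosing in ethanol:emulphor:saline 1:1:18, 0.1 mL/10 g. Retested 4 min later. Result expressed as %MPE, 6 mice/dose. ED50 from least-squares linear regression against log dose, in µmol/kg. Doses above 30 mg/kg not given.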

Cannabinoid receptor 1 = Cannabinoid receptor 1 (Homo sapiens, UniProt P21554); experiment: Displacement of [3H]CP-55940 from human CB1 receptor expressed in HEK293 cells; type: cell-based; how it was run: as §2
Mus musculus [4] = experiment: Induction of ring immobility in mouse at 30 mg/kg, iv; type: functional
How it was run: (§5)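 Right after the temperature reading, iv-dosed mice (ethanol:emulphor:saline 1:1:18) were placed on a 5.5-cm ring set 16 cm high. Time spent motionless over 5 min was recorded. ED50 from regression against log dose, in µmol/kg; otherwise maximal effect given with its dose. Maximum dose 30 mg/kg.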

Mus musculus [5] = experiment: Hypothermic activity in iv dosed mouse assessed as change in rectal temperature after 4 mins; type: functional; how it was run: as §3
Mus musculus [6] = experiment: Antinociceptive activity in iv dosed mouse by tail filck test; type: functional; how it was run: as §4
Mus musculus [7] = experiment: Suppression of spontaneous activity in iv dosed mouse; type: functional; how it was run: as §1
Mus musculus [8] = experiment: Induction of ring immobility in iv dosed mouse; type: functional; how it was run: as §5

Cannabinoid receptor 1, sequence (P21554 whole entry): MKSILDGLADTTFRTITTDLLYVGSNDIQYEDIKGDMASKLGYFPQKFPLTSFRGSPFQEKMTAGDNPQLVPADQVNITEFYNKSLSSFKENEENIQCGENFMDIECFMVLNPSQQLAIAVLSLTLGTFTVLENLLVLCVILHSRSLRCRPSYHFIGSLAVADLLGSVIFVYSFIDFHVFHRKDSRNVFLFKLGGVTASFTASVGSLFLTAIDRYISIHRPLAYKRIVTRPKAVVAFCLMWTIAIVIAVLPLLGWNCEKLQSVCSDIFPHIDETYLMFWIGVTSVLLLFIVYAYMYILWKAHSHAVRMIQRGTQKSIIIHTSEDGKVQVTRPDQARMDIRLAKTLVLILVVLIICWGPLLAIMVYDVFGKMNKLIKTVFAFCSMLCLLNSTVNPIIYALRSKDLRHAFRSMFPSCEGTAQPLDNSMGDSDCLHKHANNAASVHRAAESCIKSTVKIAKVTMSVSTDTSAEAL
Cannabinoid receptor 2, sequence (P34972 whole entry): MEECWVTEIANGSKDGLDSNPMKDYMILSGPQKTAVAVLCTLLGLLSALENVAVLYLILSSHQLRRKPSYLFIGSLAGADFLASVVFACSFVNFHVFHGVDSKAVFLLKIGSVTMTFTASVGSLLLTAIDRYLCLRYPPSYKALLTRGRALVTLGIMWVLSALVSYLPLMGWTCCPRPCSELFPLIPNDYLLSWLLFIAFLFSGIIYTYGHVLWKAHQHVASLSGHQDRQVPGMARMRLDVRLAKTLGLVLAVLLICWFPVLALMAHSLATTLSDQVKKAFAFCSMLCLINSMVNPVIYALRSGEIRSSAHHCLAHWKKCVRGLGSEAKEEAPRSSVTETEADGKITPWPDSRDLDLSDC

SMILES | Activity (Mus musculus [1]) [%] | Ki (Cannabinoid receptor 2) [µM] | Activity (Mus musculus [2]) [°C] | Activity (Mus musculus [3]) [%] | Ki (Cannabinoid receptor 1) [µM] | Activity (Mus musculus [4]) [%] | ED50 (Mus musculus [5]) [µmol/kg] | ED50 (Mus musculus [6]) [µmol/kg] | ED50 (Mus musculus [7]) [µmol/kg] | ED50 (Mus musculus [8]) [µmol/kg]
CCCCCCC(C)(C)c1ccc(OCC/C=C\C/C=C\CCCC(=O)N[C@H](C)CO)cc1 | 44.9 | 0.0782 | -0.5 | 30.7 | 0.195 | 13.4 |  |  |  | 
C[C@H](CO)NC(=O)CCC/C=C\C/C=C\CCOc1cccc(C(C)(C)CCCCO)c1 |  | 0.0109 |  |  | 0.079 |  | 2.8 | 0.6 | 1.1 | 0.7
C[C@H](CO)NC(=O)CCC/C=C\C/C=C\CCOc1cccc(C(C)(C)CCCCBr)c1 |  | 0.00746 |  |  | 0.00887 |  | 2.1 | 0.8 | 0.7 | 1.4
C[C@H](CO)NC(=O)CCC/C=C\C/C=C\CCOc1cccc(C(C)(C)CCCCN=[N+]=[N-])c1 |  | 0.00252 |  |  | 0.00274 |  | 1.95 | 0.2 | 0.2 | 0.3
CCCCCCC(C)(C)c1cccc(OCC/C=C\C/C=C\C/C=C\CCCC(=O)N[C@H](C)CO)c1 | 55 | 0.189 | -0.9 | 61 | 0.131 | 22 |  |  |  | 
CCCCCCC(C)(C)c1cccc(OCC/C=C\C/C=C\CCCC(=O)N[C@H](C)CO)c1 |  | 0.0215 |  |  | 0.00855 |  | 7.8 | 8.45 | 3.73 | 9.66
CCCCCCC(C)(C)c1ccccc1/C=C\C/C=C\C/C=C\CCCC(=O)N[C@H](C)CO |  | 0.257 | -0.87 | 50 | 0.0863 |  |  |  | 25.7 | 27.7
